Measured values reported in ChEMBL document CHEMBL4819117, “Probing cytochrome P450 (CYP) bioactivation with chloromethylindoline bioprecursors derived from the duocarmycin family of compounds” (Bioorg Med Chem, 2021).

Tests used:
EJ [1] = test: Antiproliferative activity against human EJ138 cells deficit in CYPs assessed as inhibition of cell growth after 96 hrs by MTT assay; assay type: functional, cell-based
Outline: (§1)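 Cells kept as monolayers at 37 °C in 5% CO2: EJ-138 and RT112 in RPMI 1640 with 10% FBS, sodium pyruvate and 2 mM L-glutamine; CHO and CHO-1A1 in DMEM. Compounds were taken from DMSO stocks into medium over 0.001–100 μM, with final DMSO ≤0.1%. Exposure lasted 96 h, then MTT read-out. IC50 values are mean ± SD of at least three independent assays.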

RT-112 = test: Antiproliferative activity against human RT112 cells proficient in CYP1A1 assessed as inhibition of cell growth after 96 hrs by MTT assay; assay type: functional, cell-based; conditions: RT-112, 96 h; outline: as §1
CHO [2] = test: Antiproliferative activity against wild type chinese hamster CHO cells deficit in CYPs assessed as inhibition of cell growth after 96 hrs by MTT assay; assay type: functional, cell-based; conditions: Cricetulus griseus; outline: as §1
CHO [3] = test: Antiproliferative activity against chinese hamster CHO cells transfected with CYP1A1 assessed as inhibition of cell growth after 96 hrs by MTT assay; assay type: functional, cell-based; conditions: Cricetulus griseus; outline: as §1
Cytochrome P450 1A1 [4] = molecular target: T1, Cytochrome P450 1A1 (Homo sapiens, UniProt P04798); test: Drug metabolism assessed as recombinant human CYP1A1-mediated metabolite M1 with m/z of 327.1 formation at 50 uM incubated for 1 hr in presence of reconstituted protein system by LC-MS analysis; assay type: ADME; conditions: recombinant enzyme
T1 sequence (P04798 whole entry): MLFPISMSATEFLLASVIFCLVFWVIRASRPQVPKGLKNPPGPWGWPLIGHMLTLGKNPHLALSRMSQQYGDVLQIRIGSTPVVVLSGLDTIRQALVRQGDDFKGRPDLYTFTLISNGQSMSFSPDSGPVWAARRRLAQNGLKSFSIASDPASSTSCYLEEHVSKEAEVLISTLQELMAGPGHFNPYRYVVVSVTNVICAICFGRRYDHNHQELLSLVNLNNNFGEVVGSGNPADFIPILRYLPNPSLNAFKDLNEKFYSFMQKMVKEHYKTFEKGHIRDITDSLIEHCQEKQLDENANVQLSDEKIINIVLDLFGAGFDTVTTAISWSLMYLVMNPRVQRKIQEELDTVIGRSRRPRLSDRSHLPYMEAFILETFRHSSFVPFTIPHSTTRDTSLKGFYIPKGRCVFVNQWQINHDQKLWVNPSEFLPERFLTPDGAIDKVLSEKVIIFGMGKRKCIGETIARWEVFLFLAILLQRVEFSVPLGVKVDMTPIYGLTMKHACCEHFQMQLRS
Outline: (§2)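 Substrate at 50 μM with human recombinant CYP1A1 in a reconstituted system: NADPH cytochrome P450 reductase plus freshly prepared DLPC (240 μM) in 100 mM potassium phosphate, pH 7.4. Mixture pre-warmed 3 min at 37 °C, started with NADPH (final 1 mM), incubated 1 h and extracted into dichloromethane. Analysis by reverse-phase HPLC with photodiode array detection and ESI+ quadrupole MS.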

EJ [5] = test: Antiproliferative activity against human EJ138 cells assessed as inhibition of cell growth preincubated for 1 hr with CYP null bactosomes measured after 96 hrs by MTT assay; assay type: functional, cell-based
Outline: (§3)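 Compound (50 μM) incubated 1 h at 37 °C with 20 pmol CYP bactosomes (CYP null, 1A1, 1A2, 1B1 or 3A4) in 2 mM NADPH, 1 mM MgCl₂, Tris-HCl pH 7.4. Metabolites were extracted with acetonitrile, centrifuged, and the supernatant dried and taken up in DMSO. EJ138 cells were exposed 96 h and growth read by MTT assay.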

EJ [6] = test: Antiproliferative activity against human EJ138 cells assessed as inhibition of cell growth preincubated for 1 hr with human CYP1A1 expressing bactosomes measured after 96 hrs by MTT assay; assay type: functional, cell-based; outline: as §3
EJ [7] = test: Antiproliferative activity against human EJ138 cells assessed as inhibition of cell growth preincubated for 1 hr with human CYP1A2 expressing bactosomes measured after 96 hrs by MTT assay; assay type: functional, cell-based; outline: as §3
EJ [8] = test: Antiproliferative activity against human EJ138 cells assessed as inhibition of cell growth preincubated for 1 hr with human CYP1B1 expressing bactosomes measured after 96 hrs by MTT assay; assay type: functional, cell-based; outline: as §3
EJ [9] = test: Antiproliferative activity against human EJ138 cells assessed as inhibition of cell growth preincubated for 1 hr with human CYP3A4 expressing bactosomes measured after 96 hrs by MTT assay; assay type: functional, cell-based; outline: as §3
EJ [10] = test: Potentiation factor, ratio of IC50 for antiproliferative activity against human EJ138 cells preincubated for 1 hr with CYP null bactosomes to IC50 for antiproliferative activity against human EJ138 cells preincubated for 1 hr with human CYP1A1 expressing bactosomes; assay type: functional
Outline: (§4)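 Potentiation factor = IC₅₀ in EJ138 given control (CYP null) bactosome extract ÷ IC₅₀ with the named CYP isoform extract. Extracts came from 1 h, 37 °C incubations of 50 μM compound with 20 pmol bactosomes plus 2 mM NADPH, 1 mM MgCl₂, Tris-HCl pH 7.4. Cells were exposed 96 h and read by MTT.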

EJ [11] = test: Potentiation factor, ratio of IC50 for antiproliferative activity against human EJ138 cells preincubated for 1 hr with CYP null bactosomes to IC50 for antiproliferative activity against human EJ138 cells preincubated for 1 hr with human CYP1A2 expressing bactosomes; assay type: functional; outline: as §4
EJ [12] = test: Potentiation factor, ratio of IC50 for antiproliferative activity against human EJ138 cells preincubated for 1 hr with CYP null bactosomes to IC50 for antiproliferative activity against human EJ138 cells preincubated for 1 hr with human CYP1B1 expressing bactosomes; assay type: functional; outline: as §4
EJ [13] = test: Potentiation factor, ratio of IC50 for antiproliferative activity against human EJ138 cells preincubated for 1 hr with CYP null bactosomes to IC50 for antiproliferative activity against human EJ138 cells preincubated for 1 hr with human CYP3A4 expressing bactosomes; assay type: functional; outline: as §4
Cytochrome P450 1A1 [14] = molecular target: T1, Cytochrome P450 1A1; test: Drug metabolism assessed as recombinant human CYP1A1-mediated metabolite M1 with m/z of 375.1 formation at 50 uM incubated for 1 hr in presence of reconstituted protein system by LC-MS analysis; assay type: ADME; conditions: recombinant enzyme; outline: as §2
Cytochrome P450 1A1 [15] = molecular target: T1, Cytochrome P450 1A1; test: Drug metabolism assessed as recombinant human CYP1A1-mediated metabolite M2 with m/z of 345.1 formation at 50 uM incubated for 1 hr in presence of reconstituted protein system by LC-MS analysis; assay type: ADME; conditions: recombinant enzyme; outline: as §2
Cytochrome P450 1A1 [16] = molecular target: T1, Cytochrome P450 1A1; test: Drug metabolism assessed as recombinant human CYP1A1-mediated metabolite M3 with m/z of 373.1 formation at 50 uM incubated for 1 hr in presence of reconstituted protein system by LC-MS analysis; assay type: ADME; conditions: recombinant enzyme; outline: as §2
Cytochrome P450 1A1 [17] = molecular target: T1, Cytochrome P450 1A1; test: Drug metabolism assessed as recombinant human CYP1A1-mediated metabolite M4 with m/z of 391.1 formation at 50 uM incubated for 1 hr in presence of reconstituted protein system by LC-MS analysis; assay type: ADME; conditions: recombinant enzyme; outline: as §2

Compound | IC50 (EJ [1]) | IC50 (RT-112) | IC50 (CHO [2]) | IC50 (CHO [3]) | Drug metabolism (Cytochrome P450 1A1 [4]) | IC50 (EJ [5]) | IC50 (EJ [6]) | IC50 (EJ [7]) | IC50 (EJ [8]) | IC50 (EJ [9]) | Ratio IC50 (EJ [10]) | Ratio IC50 (EJ [11]) | Ratio IC50 (EJ [12]) | Ratio IC50 (EJ [13]) | Drug metabolism (Cytochrome P450 1A1 [14]) | Drug metabolism (Cytochrome P450 1A1 [15]) | Drug metabolism (Cytochrome P450 1A1 [16]) | Drug metabolism (Cytochrome P450 1A1 [17])
COc1ccc2[nH]c(C(=O)N3CC(CCl)c4ccc(O)cc43)cc2c1 (stereo unspecified) | 0.038 µM | 0.055 µM | 0.03 µM | 0.035 µM | Metabolite_Detected |  |  |  |  |  |  |  |  |  |  |  |  | 
COc1ccc2[nH]c(C(=O)N3CC(CCl)c4cc(F)ccc43)cc2c1 (stereo unspecified) | 18.6 µM | 5.04 µM | 14.8 µM | 6.2 µM |  | 15.8 µM | 3.1 µM | 5.11 µM | 11.9 µM | 16.8 µM | 5.1 | 3.1 | 1.3 | 0.9 | Metabolite_Detected | Metabolite_Detected | Metabolite_Detected | Metabolite_Detected
CC(C)(C)OC(=O)N1CC(CCl)c2ccccc21 (stereo unspecified) | > 25 µM | > 25 µM | > 25 µM | > 25 µM |  |  |  |  |  |  |  |  |  |  |  |  |  | 
